We go through two compounds from PMC10527666 (Molecular imaging and biology, 2023).

Assay [1] deals with T1, α-synuclein fibrils (Homo sapiens, UniProt P37840). Nature of the assay: Compound screening, 1-point inhibition of [^3H]BF2846 binding. Particulars: read-out: % Inhibition [^3H]BF-2846. In a few lines:
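Human α-synuclein (C-terminal intein fusion, expressed in E. coli BL21(DE3), purified, quantified by A280) was fibrillised. Fibrils at 100 nM were incubated with 100 nM test compound and 3 nM [³H]BF2846 in 50 mM Tris-HCl pH 7.4, 1 h at 37 °C, with nonspecific binding defined by 0.5 μM BF2846. Samples were GF/C-filtered and scintillation-counted, in triplicate. Bound radioligand was expressed as % of total binding and tested by one-way ANOVA.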

Assay [2] has as its target T1, α-synuclein fibrils. The assay is described as follows: Competition binding assay against [^3H]BF2846. In a few lines: (§1)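 Fibrils (α-synuclein 50 nM; Aβ42 100 nM) incubated with 3 nM [³H]BF2846 and varying concentrations of test compound in 50 mM Tris-HCl pH 7.4, 1 h at 37 °C. Nonspecific binding was defined with 0.5 μM unlabeled BF2846, and fibril-free filter blanks were run. Samples were GF/C-filtered, washed with 10 mM Tris/150 mM NaCl and scintillation-counted after 12 h, in triplicate. Ki was obtained by nonlinear regression using radioligand Kd.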

The target in assay [3] is Aβ42 fibrils (Homo sapiens, UniProt P05067). The assay is described as follows: Competition binding assay against [^3H]BF2846. In a few lines:
as §1

Sequence of Aβ42 fibrils (P05067 672-713 limits assumed): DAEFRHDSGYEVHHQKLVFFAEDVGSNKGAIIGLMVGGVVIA

With `COc1ccc(C(=O)Nc2cc(-c3ccc(Br)cc3)no2)cc1` [Compound 15, N-(3-(4-bromophenyl)isoxazol-5-yl)-4-methoxybenzamide], in assay [1], the inhibition at 0.1 µM was determined as 80%. For the same compound, the inhibition constant (Ki) in assay [2] amounted to 11 nM; in assay [3], 36.1 nM.

Take `COc1ccc(C(=O)Nc2cc(-c3ccc(I)cc3)no2)cc1` [Compound 21, N-(3-(4-iodophenyl)isoxazol-5-yl)-4-methoxybenzamide]: the Ki in assay [2] came out at 3.6 nM.

As a reminder, the inhibition is the drop in the measured response relative to a control, in per cent. As a reminder, the Ki is the dissociation constant of the complex between target and ligand, obtained from inhibition or displacement. High values mean lower affinity, low ones higher affinity.
